ChEMBL document CHEMBL4014310, “Selective IKur Inhibitors for the Potential Treatment of Atrial Fibrillation: Optimization of the Phenyl Quinazoline Series Leading to Clinical Candidate 5-[5-Phenyl-4-(pyridin-2-ylmethylamino)quinazolin-2-yl]pyridine-3-sulfonamide” (J Med Chem, 2017)
pIC50: −log10 of the molar value. Active and inactive are the calls of the source. The rule behind the calls is not given here.

How the values were obtained:
[1] = Volume of distribution at steady state in mouse at 2 mg/kg, iv or 5 mg/kg, po; assay type: ADME, organism-based; conditions: in vivo, read-out: Vdss
Procedure, shortened: (§1)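 Single-dose PK in mouse and rat (2 mg/kg iv, 5 mg/kg po), cynomolgus monkey (1 mg/kg iv and po) and dog (0.1 mg/kg iv, 1 mg/kg po). Dosing vehicle was 1:4:5 EtOH/propylene glycol/PEG400. Parameters reported: clearance, Vss, half-life, Cmax, Tmax, AUC and oral bioavailability.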

[2] = Cmax in cynomolgus monkey at 1 mg/kg, iv or 1 mg/kg, po; assay type: ADME, organism-based, Macaca fascicularis; conditions: in vivo
Procedure, shortened: (§2)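 Single-dose PK study in mouse and rat (2 mg/kg iv, 5 mg/kg po), cynomolgus monkey (1 mg/kg iv and po) and dog (0.1 mg/kg iv, 1 mg/kg po). Dosing vehicle was 1:4:5 EtOH/propylene glycol/PEG400. Clearance, Vss, half-life, Cmax, Tmax, AUC (μM h) and oral %F were derived from plasma levels.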

Oryctolagus cuniculus [3] = experiment: Antiatrial fibrillation activity in methoxamine-sensitised rabbit assessed as plasma concentration required to show increase in atrial effective refractory period at 0.17 mg/kg, iv measured 15 mins post infusion; assay type: functional, organism-based
Procedure, shortened: (§3)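 Rabbit, iv infusion of compound in DMF (0.17 mg/mL) with a 0.17 mg/kg maintenance dose. AERP was normalized to DMF vehicle, with time counted from the start of the maintenance infusion. Tissues were collected after 30 min. n = 3 rabbits; means ± standard error.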

Plasma = experiment: Plasma concentration in pacing-induced mongrel dog heart failure model at 0.1 mg/kg, po; assay type: ADME, organism-based, Canis lupus familiaris; conditions: in vivo
Procedure, shortened: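 Simultaneous atrio-ventricular pacing dog model used to measure AF inducibility. Dogs were dosed orally at 0.1 mg/kg (n = 5) or 0.3 mg/kg (n = 6) in 10% EtOH/40% propylene glycol/50% PEG 400, and plasma concentration was measured alongside AF inductions and QTc.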

Canis familiaris [4] = experiment: Antiarrhythmic activity in mongrel dog heart failure model assessed as reduction in mean number of pacing-induced atrial fibrillation at 0.1 to 0.3 mg/kg, po; assay type: functional, organism-based; conditions: Canis lupus familiaris
Procedure, shortened: (§4)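 Simultaneous atrio-ventricular pacing dog model of atrial arrhythmia. Compound was given orally at 0.1 or 0.3 mg/kg in 10% EtOH/40% propylene glycol/50% PEG 400. AF inducibility was scored as mean number of AF inductions and total AF duration, with QTc monitored and plasma concentration measured. n = 7 control, 5 (0.1 mg/kg) and 6 (0.3 mg/kg) dogs.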

Oryctolagus cuniculus [5] = experiment: Antiatrial fibrillation activity in methoxamine-sensitised rabbit assessed as increase in atrial effective refractory period at 0.17 mg/kg, iv administered as 15 mins infusion relative to control; assay type: functional; procedure, shortened: as §3
Oryctolagus cuniculus [6] = experiment: Antiatrial fibrillation activity in methoxamine-sensitised rabbit assessed as increase in atrial effective refractory period at 0.17 mg/kg, iv measured 15 mins post infusion relative to control; assay type: functional; procedure, shortened: as §3
[7] = Cmax in mouse at 2 mg/kg, iv or 5 mg/kg, po; assay type: ADME, organism-based; conditions: in vivo; procedure, shortened: as §2
[8] = AUC in mouse at 2 mg/kg, iv or 5 mg/kg, po; assay type: ADME, organism-based; conditions: in vivo; procedure, shortened: as §2
[9] = Protein binding in rat plasma; assay type: ADME, cell-free; conditions: read-out: PPB
[10] = Clearance in mouse at 2 mg/kg, iv or 5 mg/kg, po; assay type: ADME, organism-based; conditions: in vivo; procedure, shortened: as §2
[11] = Volume of distribution at steady state in dog at 0.1 mg/kg, iv or 1 mg/kg, po; assay type: ADME, organism-based, Canis lupus familiaris; conditions: in vivo, read-out: Vdss; procedure, shortened: as §1
Oryctolagus cuniculus [12] = experiment: Antiatrial fibrillation activity in methoxamine-sensitised rabbit assessed as increase in atrial effective refractory period at 1 mg/kg, iv administered as 20 mins infusion relative to control; assay type: functional
Procedure, shortened: (§5)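 Rabbit, iv dosing at 1 or 3 mg/kg. AERP was measured at 10, 20 and 30 min time points as % prolongation, and plasma compound concentration was measured at the same time points and correlated with the AERP change.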

[13] = Half life in mouse at 2 mg/kg, iv or 5 mg/kg, po; assay type: ADME, organism-based; conditions: in vivo; procedure, shortened: as §2
[14] = Tmax in rat at 2 mg/kg, iv or 5 mg/kg, po; assay type: ADME, organism-based; conditions: in vivo; procedure, shortened: as §1
[15] = Half life in dog at 0.1 mg/kg, iv or 1 mg/kg, po; assay type: ADME, organism-based, Canis lupus familiaris; conditions: in vivo; procedure, shortened: as §2
[16] = Half life in rat at 2 mg/kg, iv or 5 mg/kg, po; assay type: ADME, organism-based; conditions: in vivo; procedure, shortened: as §2
Oryctolagus cuniculus [17] = experiment: Antiatrial fibrillation activity in methoxamine-sensitised rabbit assessed as plasma concentration required to show 10% increase in atrial effective refractory period at 0.17 mg/kg, iv administered as 30 mins infusion; assay type: functional, organism-based; procedure, shortened: as §3
Oryctolagus cuniculus [18] = experiment: Antiatrial fibrillation activity in methoxamine-sensitised rabbit assessed as increase in atrial effective refractory period at 1 mg/kg, iv administered as 30 mins infusion relative to control; assay type: functional; procedure, shortened: as §5
[19] = Volume of distribution at steady state in rat at 2 mg/kg, iv or 5 mg/kg, po; assay type: ADME, organism-based; conditions: in vivo, read-out: Vdss; procedure, shortened: as §1
[20] = Volume of distribution at steady state in cynomolgus monkey at 1 mg/kg, iv or 1 mg/kg, po; assay type: ADME, organism-based, Macaca fascicularis; conditions: in vivo, read-out: Vdss; procedure, shortened: as §1
[21] = Solubility of the compound in pH 1 to 8 solution using crystalline form; assay type: physicochemical
[22] = Cmax in dog at 0.1 mg/kg, iv or 1 mg/kg, po; assay type: ADME, organism-based, Canis lupus familiaris; conditions: in vivo; procedure, shortened: as §2
Oryctolagus cuniculus [23] = experiment: Antiatrial fibrillation activity in methoxamine-sensitised rabbit assessed as plasma concentration required to show increase in atrial effective refractory period at 0.17 mg/kg, iv measured 30 mins post infusion; assay type: functional, organism-based; procedure, shortened: as §3
Oryctolagus cuniculus [24] = experiment: Antiatrial fibrillation activity in methoxamine-sensitised rabbit assessed as increase in atrial effective refractory period at 3 mg/kg, iv administered as 20 mins infusion relative to control; assay type: functional; procedure, shortened: as §5
[25] = Inhibition of calcium channel (unknown origin); parameters: species or system Homo sapiens
Oryctolagus cuniculus [26] = experiment: Antiatrial fibrillation activity in methoxamine-sensitised rabbit assessed as increase in atrial effective refractory period at 0.17 mg/kg, iv administered as 1 min infusion relative to control; assay type: functional; procedure, shortened: as §3
[27] = Oral bioavailability in rat at 5 mg/kg; assay type: ADME, organism-based; conditions: in vivo; procedure, shortened: as §1
[28] = Plasma concentration in methoxamine-sensitised rabbit at 3 mg/kg, iv administered as 20 mins infusion; assay type: ADME, organism-based, Oryctolagus cuniculus
Oryctolagus cuniculus [29] = experiment: Antiatrial fibrillation activity in methoxamine-sensitised rabbit assessed as increase in atrial effective refractory period at 3 mg/kg, iv administered as 30 mins infusion relative to control; assay type: functional; procedure, shortened: as §5
[30] = Protein binding in human plasma; assay type: ADME, cell-free; conditions: read-out: PPB
[31] = Clearance in cynomolgus monkey at 1 mg/kg, iv or 1 mg/kg, po; assay type: ADME, organism-based, Macaca fascicularis; conditions: in vivo; procedure, shortened: as §2
Oryctolagus cuniculus [32] = experiment: Antiatrial fibrillation activity in methoxamine-sensitised rabbit assessed as increase in atrial effective refractory period at 0.17 mg/kg, iv measured 30 mins post infusion relative to control; assay type: functional; procedure, shortened: as §3
Canis familiaris [33] = experiment: Antiarrhythmic activity in mongrel dog heart failure model assessed as reduction in pacing-induced total atrial fibrillation duration at 0.1 to 0.3 mg/kg, po; assay type: functional, organism-based; conditions: Canis lupus familiaris; procedure, shortened: as §4
[34] = Oral bioavailability in cynomolgus monkey at 1 mg/kg using crystalline form; assay type: ADME, organism-based, Macaca fascicularis; conditions: in vivo
Procedure, shortened: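 Oral %F in cynomolgus monkey at 1 mg/kg po, with the compound given as a micronized crystalline suspension rather than the solution vehicle (iv reference dose 1 mg/kg).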

Vd [1]: 1.8 L/kg
Cmax [2]: 0.9 µM
concentration (Plasma): 0.47 µM
Cmax [7]: 4 µM
AUC [8]: 21 µM·h
fraction unbound [9]: < 0.01
clearance [10]: 10.6 mL/min/kg
Vd [11]: 0.2 L/kg
half-life [13]: 2 h
Tmax [14]: 2.6 h
half-life [15]: 51 h
half-life [16]: 3.2 h
Vd [19]: 0.9 L/kg
Vd [20]: 1.2 L/kg
solubility [21]: Soluble
Cmax [22]: 7.8 µM
pIC50 [25]: < 5.00
bioavailability [27]: 100%
fraction unbound [30]: < 0.01
clearance [31]: 3.2 mL/min/kg
bioavailability [34]: 54%
SMILES: NS(=O)(=O)c1cncc(-c2nc(NCc3ccccn3)c3c(-c4ccccc4)cccc3n2)c1 [BMS-919373]
Cp (Oryctolagus cuniculus [3]): 0.1 µM
Activity (Canis familiaris [4]): Active
Activity (Oryctolagus cuniculus [5]): 11%
Activity (Oryctolagus cuniculus [6]): 9.5%
Activity (Oryctolagus cuniculus [12]): 10.6%
Cp (Oryctolagus cuniculus [17]): 0.15 µM
Activity (Oryctolagus cuniculus [18]): 10.7%
Cp (Oryctolagus cuniculus [23]): 0.09 µM
Activity (Oryctolagus cuniculus [24]): 16.2%
Activity (Oryctolagus cuniculus [26]): 9.9%
concentration at 20 min [28]: 3.6 µM
Activity (Oryctolagus cuniculus [29]): 21.6 - 22%
Activity (Oryctolagus cuniculus [32]): 11.4%
Activity (Canis familiaris [33]): Active
